Marks after values point to notes of the source that are not given here.
How the values were obtained:
[1] = Pharmacokinetics of oral MTX in rats alone and coadministered with MOC; assay type: in vivo, Sprague–Dawley rats
In short: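 Groups were dosed orally and in parallel: MTX 5.0 mg/kg with an equal volume of water (n = 6), or with decoction given 0.5 h earlier. Rats were fasted overnight. Tail-vein blood (0.5 mL) was drawn at 0.25–48 h, and serum MTX was measured by fluorescence polarization immunoassay using the kit calibration. AUC0-t was derived by noncompartmental analysis.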

[2] = Mortality of rats observed during the pharmacokinetic study; assay type: in vivo, Sprague–Dawley rats; settings: oral MTX 5.0 mg/kg alone or coadministered with MOC (three groups)
In short: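 Male Sprague–Dawley rats (350–450 g) were fasted overnight with water allowed, and food was returned 3 h after dosing. They received oral MTX 5.0 mg/kg, given alone with water or 0.5 h after oral decoction at 2.0 or 4.0 g/kg. A fourth group got 2.0 g/kg thrice daily for 2 days before MTX. Deaths were noted over the 48-h sampling period.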

MDCKII-WT cells = experiment: MTT assay for cell viability, MDCKII-WT cells; assay type: cell-based, canine; settings: 150 μM, MDCKII-WT cells (data not shown)
In short: (§1)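 MDCKII cells (wild-type or BCRP-overexpressing, from the Netherlands Cancer Institute) were grown in DMEM with 10% FBS and 1% penicillin-streptomycin-glutamine at 37 °C under 5% CO₂. Viability after exposure to test agents was measured by MTT assay, following a cited method with minor modification.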

MDCKII-BCRP cells = experiment: MTT assay for cell viability, MDCKII-BCRP cells; assay type: cell-based, canine; settings: 100 μM, MDCKII-BCRP cells (data not shown)
In short: as §1

MRP2 [3] = target: MRP2 (Canis lupus familiaris, UniProt A0A8I3SCV5); experiment: MRP2 activity: intracellular accumulation of GSMF; assay type: cell-based; settings: MDCKII-WT cells
BCRP = target: T1, BCRP (Homo sapiens, UniProt Q9UNQ0); settings: concentrations of 12.5–100 μM; cited from earlier work
T1 sequence (Q9UNQ0 1-655): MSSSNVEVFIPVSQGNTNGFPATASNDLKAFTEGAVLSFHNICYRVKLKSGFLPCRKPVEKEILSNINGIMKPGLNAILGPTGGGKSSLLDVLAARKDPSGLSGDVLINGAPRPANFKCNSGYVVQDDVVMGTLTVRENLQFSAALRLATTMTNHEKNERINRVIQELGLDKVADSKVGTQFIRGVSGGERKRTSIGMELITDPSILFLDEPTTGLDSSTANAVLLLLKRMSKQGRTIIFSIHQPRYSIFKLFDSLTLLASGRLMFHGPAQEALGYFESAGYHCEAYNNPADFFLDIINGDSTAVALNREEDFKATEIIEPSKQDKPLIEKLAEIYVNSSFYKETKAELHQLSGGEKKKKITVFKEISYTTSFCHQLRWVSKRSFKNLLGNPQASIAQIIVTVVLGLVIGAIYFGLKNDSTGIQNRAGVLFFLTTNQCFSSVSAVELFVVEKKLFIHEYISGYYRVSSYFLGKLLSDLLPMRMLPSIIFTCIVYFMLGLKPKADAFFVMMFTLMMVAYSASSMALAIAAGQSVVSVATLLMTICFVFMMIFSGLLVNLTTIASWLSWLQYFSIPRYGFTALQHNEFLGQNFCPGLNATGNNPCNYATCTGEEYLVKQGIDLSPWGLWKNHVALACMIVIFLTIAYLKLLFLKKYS

MRP2 [4] = target: MRP2 (Homo sapiens, UniProt Q92887); assay type: cell-based; settings: MDCKII-MRP2 cells, 100 μM spiked in blank serum, Fig. 3(C)
[5] = 50 μM, MN/HK experiment, Fig. 3(B)

Chain of MRP2 (Canis lupus familiaris, UniProt A0A8I3SCV5) (A0A8I3SCV5 1-1544): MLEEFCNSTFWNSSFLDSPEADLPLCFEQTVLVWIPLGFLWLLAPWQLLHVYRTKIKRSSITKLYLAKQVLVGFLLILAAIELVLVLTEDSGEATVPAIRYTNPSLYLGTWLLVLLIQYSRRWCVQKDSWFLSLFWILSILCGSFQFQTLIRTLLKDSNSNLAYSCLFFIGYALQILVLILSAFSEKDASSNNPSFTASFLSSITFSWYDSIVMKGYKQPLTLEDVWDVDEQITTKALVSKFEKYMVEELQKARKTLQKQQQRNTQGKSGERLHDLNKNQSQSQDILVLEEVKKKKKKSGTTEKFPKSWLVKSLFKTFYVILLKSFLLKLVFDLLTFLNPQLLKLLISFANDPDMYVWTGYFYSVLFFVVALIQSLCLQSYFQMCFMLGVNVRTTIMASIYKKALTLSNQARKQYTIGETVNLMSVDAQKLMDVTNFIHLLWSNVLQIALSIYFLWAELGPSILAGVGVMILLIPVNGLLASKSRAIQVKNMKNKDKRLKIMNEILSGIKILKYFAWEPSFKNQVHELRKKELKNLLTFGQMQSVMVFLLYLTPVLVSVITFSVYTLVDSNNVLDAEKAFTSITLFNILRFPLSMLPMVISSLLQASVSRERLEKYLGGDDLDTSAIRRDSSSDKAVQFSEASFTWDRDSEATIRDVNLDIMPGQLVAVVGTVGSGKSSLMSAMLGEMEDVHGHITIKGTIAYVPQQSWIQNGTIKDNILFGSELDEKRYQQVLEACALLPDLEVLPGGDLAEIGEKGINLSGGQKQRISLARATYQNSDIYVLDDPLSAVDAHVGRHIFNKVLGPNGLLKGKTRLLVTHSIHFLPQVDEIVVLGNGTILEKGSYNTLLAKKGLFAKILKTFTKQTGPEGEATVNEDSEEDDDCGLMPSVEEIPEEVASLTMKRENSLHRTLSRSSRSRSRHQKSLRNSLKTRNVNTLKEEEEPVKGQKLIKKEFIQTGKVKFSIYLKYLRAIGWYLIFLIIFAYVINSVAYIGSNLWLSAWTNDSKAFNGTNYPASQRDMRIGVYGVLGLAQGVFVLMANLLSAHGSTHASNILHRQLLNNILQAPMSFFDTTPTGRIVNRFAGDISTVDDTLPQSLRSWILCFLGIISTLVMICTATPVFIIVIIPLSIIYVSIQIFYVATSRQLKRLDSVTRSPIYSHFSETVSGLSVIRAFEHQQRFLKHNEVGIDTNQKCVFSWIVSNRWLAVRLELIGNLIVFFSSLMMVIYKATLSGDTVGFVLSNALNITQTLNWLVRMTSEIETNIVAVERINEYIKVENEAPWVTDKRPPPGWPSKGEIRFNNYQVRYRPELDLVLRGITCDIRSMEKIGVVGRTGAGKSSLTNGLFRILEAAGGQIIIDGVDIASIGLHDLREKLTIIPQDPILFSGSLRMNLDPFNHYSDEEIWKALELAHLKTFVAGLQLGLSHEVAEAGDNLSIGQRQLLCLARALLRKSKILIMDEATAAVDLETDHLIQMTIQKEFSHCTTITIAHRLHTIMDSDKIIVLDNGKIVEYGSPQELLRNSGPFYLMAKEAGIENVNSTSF
Chain of MRP2 (Homo sapiens, UniProt Q92887) (Q92887 whole entry): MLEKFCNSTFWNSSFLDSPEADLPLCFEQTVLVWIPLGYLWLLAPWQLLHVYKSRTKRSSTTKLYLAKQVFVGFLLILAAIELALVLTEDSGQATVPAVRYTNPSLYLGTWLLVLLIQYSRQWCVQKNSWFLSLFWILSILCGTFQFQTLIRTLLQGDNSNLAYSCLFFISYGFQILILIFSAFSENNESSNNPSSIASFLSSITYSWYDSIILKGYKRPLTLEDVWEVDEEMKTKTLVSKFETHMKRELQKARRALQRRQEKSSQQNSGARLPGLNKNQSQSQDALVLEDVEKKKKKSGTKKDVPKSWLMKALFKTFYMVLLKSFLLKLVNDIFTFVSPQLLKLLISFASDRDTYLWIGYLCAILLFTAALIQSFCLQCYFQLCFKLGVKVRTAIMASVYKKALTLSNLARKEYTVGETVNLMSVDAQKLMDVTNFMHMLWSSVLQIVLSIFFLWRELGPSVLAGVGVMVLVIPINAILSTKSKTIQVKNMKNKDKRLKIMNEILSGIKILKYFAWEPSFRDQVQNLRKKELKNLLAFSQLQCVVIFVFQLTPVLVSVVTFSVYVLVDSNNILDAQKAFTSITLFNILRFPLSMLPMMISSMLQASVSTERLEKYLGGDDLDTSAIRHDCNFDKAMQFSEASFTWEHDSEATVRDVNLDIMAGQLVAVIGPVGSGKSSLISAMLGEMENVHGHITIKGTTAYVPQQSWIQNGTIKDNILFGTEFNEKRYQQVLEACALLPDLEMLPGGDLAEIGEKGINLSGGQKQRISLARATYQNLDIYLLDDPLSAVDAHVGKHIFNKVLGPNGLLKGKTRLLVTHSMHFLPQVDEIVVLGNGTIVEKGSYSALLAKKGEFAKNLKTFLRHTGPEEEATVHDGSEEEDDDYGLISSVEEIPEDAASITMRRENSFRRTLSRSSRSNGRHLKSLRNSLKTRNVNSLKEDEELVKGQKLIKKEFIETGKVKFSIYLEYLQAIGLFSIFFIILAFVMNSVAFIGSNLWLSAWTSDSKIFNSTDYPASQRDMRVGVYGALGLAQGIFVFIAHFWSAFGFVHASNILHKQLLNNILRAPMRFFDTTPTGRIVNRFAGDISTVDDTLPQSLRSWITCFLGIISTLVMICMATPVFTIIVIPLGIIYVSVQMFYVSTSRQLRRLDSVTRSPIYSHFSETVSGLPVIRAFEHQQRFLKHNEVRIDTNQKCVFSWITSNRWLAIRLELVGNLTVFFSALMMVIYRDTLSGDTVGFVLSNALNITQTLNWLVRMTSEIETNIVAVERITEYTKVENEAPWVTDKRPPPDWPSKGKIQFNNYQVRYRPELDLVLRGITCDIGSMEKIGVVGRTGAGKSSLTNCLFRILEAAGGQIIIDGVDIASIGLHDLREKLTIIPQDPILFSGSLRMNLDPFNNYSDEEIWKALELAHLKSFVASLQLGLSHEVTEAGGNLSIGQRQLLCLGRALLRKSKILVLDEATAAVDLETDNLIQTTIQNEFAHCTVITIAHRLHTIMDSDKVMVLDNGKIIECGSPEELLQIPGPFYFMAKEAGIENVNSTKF

Row | Structure (SMILES) | AUC0-t of MTX ([1]; oral MTX 5.0 mg/kg + water (MTX alone), n = 6, mean ± S.E.) | AUC0-t of MTX ([1]; oral MTX 5.0 mg/kg, MOC 2.0 g/kg thrice daily for 2 days, 7th dose 0.5 h before MTX, n = 5, mean ± S.E.) | AUC0-t of MTX ([1]; oral MTX 5.0 mg/kg, single dose MOC 2.0 g/kg 0.5 h before MTX, n = 6, mean ± S.E.) | AUC0-t of MTX ([1]; oral MTX 5.0 mg/kg, single dose MOC 4.0 g/kg 0.5 h before MTX, n = 6, mean ± S.E.) | Mortality of rats during the pharmacokinetic study [2] | Effect on cell viability (MTT) (MDCKII-WT cells) | Effect on cell viability (MTT) (MDCKII-BCRP cells) | Increase of intracellular accumulation of GSMF (MRP2 [3]; 25 μM, MN/HK experiment, Fig. 3(B)) | Increase of intracellular accumulation of GSMF (MRP2 [3]; [5]) | Effect on BCRP (BCRP) | Increase of intracellular accumulation of GSMF (MRP2 [3]; 50 μM, positive control in MOC experiment, Fig. 3(A)) | Increase of intracellular accumulation of GSMF (MRP2 [4])
1 | CN(Cc1cnc2nc(N)nc(N)c2n1)c1ccc(C(=O)N[C@@H](CCC(=O)O)C(=O)O)cc1 [MTX, Methotrexate] | 44.6 ± 5.0^a μmol·min·mL^−^1 | 250.2 ± 31.2 μmol·min·mL^−^1 | 201.5 ± 39.2 μmol·min·mL^−^1 | 206.8 ± 35.9 μmol·min·mL^−^1 | all survived very well |  |  |  |  |  |  | 
2 | C=CCc1ccc(O)c(-c2ccc(O)c(CC=C)c2)c1 [HK, honokiol] |  |  |  |  |  | no toxic effects | no toxic effects | 34% | 75% | significantly inhibited |  | 
3 | C=CCc1ccc(O)c(-c2cc(CC=C)ccc2O)c1 [MN, magnolol] |  |  |  |  |  | no toxic effects | no toxic effects |  | 137% | significantly inhibited |  | 
4 | CN(C)C(=O)CCSC(SCCC(=O)O)c1cccc(/C=C/c2ccc3ccc(Cl)cc3n2)c1 (centres unmarked) [MK 571, reference compound] |  |  |  |  |  |  |  |  | 331% |  | 203% | 72%

Reference: paper PMC10962649 (Journal of Food and Drug Analysis, 2024)
